Results collected from several papers.
Compare with care: the assays were run in different laboratories.
Target: Sodium-dependent dopamine transporter (SLC6A3, Homo sapiens, UniProt Q01959)

Clc1ccc(C(c2ccc(Cl)cc2)c2nnnn2CCCCN2CCN(Cc3ccccc3)CC2)cc1 — inhibition (transporter uptake, inhibitor; HEK293; 1 µM): 91.7%
Cc1cc(-c2nc(CN3CCNCC3)no2)cc2c1C(=O)N(Cc1ccc(OC(F)(F)F)cc1)C2 — inhibition (ligand displacement, radioligand; 10 µM): 44%
COc1cc(NC(C)=O)c(Cl)cc1C(=O)Nc1nccs1 — inhibition (cell-free assay; 10 µM): 5.5%
CCN(CC)c1ccc(C2Nc3ccc(C(=O)c4ccccc4)cc3NC3=C2C(=O)CC(C)(C)C3)cc1 (stereo not drawn) — inhibition (ligand displacement, radioligand; 10 µM): 69%
N#Cc1cc(Cn2c(N3CCCC3)nc3ccccc32)ccc1F — inhibition (ligand displacement; 10 µM): 19.3%
Oc1cccc(Nc2nc(-c3ccc(F)cc3F)cs2)c1 — inhibition (cell-free assay; 10 µM): 49.8%
O=C1N=C(N2CCCCN2)S/C1=C\c1ccc(F)cc1O — inhibition (ligand displacement, radioligand; 10 µM): < 10%
CCN(Cc1ccccc1C(F)(F)F)C(=O)C1CCN(S(=O)(=O)c2ccc3[nH]ncc3c2)CC1 — inhibition (ligand displacement, radioligand; 10 µM): 39%
Fc1ccc(C(c2ccc(F)cc2)c2nnnn2CCCCN2CCN(CCCc3ccccc3)CC2)cc1 — inhibition (transporter uptake, inhibitor; HEK293; 1 µM): 56.2%
Nc1ccc(-c2ccncc2)cc1NC(=O)N1CCCC1 — inhibition (ligand displacement, radioligand; 10 µM): 21%
Clc1ccc(C(c2ccccc2)c2nnnn2CCCN2CCC(CCCc3ccccc3)CC2)cc1 (stereo not drawn) — inhibition (transporter uptake, inhibitor; HEK293; 1 µM): 89.6%
CCCNc1nc2ccccc2n1Cc1ccc(Cl)cc1 — inhibition (ligand displacement; 10 µM): 24.3%
